Data: ChEMBL document CHEMBL1155110, “Ribose-modified purine nucleosides as ribonucleotide reductase inhibitors. Synthesis, antitumor activity, and molecular modeling of N6-substituted 3'-C-methyladenosine derivatives” (J Med Chem, 2008)

Experiments:
K562 [1] = test: Antitumor activity against human K562 cells after 48 hrs by MTS assay; format: functional; conditions: K562, 48 h
Method in brief: (§1)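 Cells grown in RPMI 1640 (K562) or MEM with Earle's salts (HT-29, CaCo-2, MCF-7) plus 10% FBS, 37 °C, 5% CO2; adherent lines trypsinized to single-cell suspension. Log-phase cells plated at about 5000 cells/mL, acclimatized 24 h, then exposed to serial dilutions in triplicate, up to 250 µM, for 48 h. MTS/PMS added 3 h; absorbance 490 nm; GI50 from growth inhibition.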

Caco-2 = test: Antitumor activity against human CaCo2 cells after 48 hrs by MTS assay; format: functional; conditions: Caco-2, 48 h; method in brief: as §1
HT-29 = test: Antitumor activity against human HT29 cells after 48 hrs by MTS assay; format: functional; conditions: HT-29, 48 h; method in brief: as §1
MCF7 = test: Antitumor activity against human MCF7 cells after 48 hrs by MTS assay; format: functional; conditions: MCF7, 48 h; method in brief: as §1
Adenosine receptor A3 = biological target: T1, Adenosine receptor A3 (Homo sapiens, UniProt P0DMS8); test: Inhibition of human adenosine A3 receptor
T1 sequence (P0DMS8 whole entry): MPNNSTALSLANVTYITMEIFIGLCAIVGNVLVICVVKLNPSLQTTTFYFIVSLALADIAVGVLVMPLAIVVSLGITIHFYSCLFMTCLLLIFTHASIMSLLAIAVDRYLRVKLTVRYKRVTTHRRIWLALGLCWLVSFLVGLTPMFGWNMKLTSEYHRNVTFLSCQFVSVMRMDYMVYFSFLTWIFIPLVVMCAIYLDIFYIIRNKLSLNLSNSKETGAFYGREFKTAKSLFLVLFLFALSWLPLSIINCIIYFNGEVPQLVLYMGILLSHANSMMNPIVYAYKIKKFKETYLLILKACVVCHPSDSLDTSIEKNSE

HL-60 [2] = test: Decrease in intracellular dATP pool in human HL60 cells at 2.5 uM after 24 hrs relative to control; format: functional; set-up: scale not given: the % may be the effect or the level left
Method in brief: (§2)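 HL-60 cells in log phase (0.5 × 10^6 per ml) incubated 24 h with drug at 2.5, 5 or 10 µM. dNTPs extracted from 5 × 10^7 cells by trichloroacetic acid lysis, Freon/tri-n-octylamine neutralization, periodate oxidation with methylamine (37 °C, 30 min). Quantified by SAX HPLC in ammonium phosphate pH 3.4 with 2% acetonitrile, UV 280/260 nm; expressed versus untreated control.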

HL-60 [3] = test: Decrease in intracellular dATP pool in human HL60 cells at 5 uM after 24 hrs relative to control; format: functional; set-up: scale not given: the % may be the effect or the level left; method in brief: as §2
HL-60 [4] = test: Decrease in intracellular dATP pool in human HL60 cells at 10 uM after 24 hrs relative to control; format: functional; set-up: scale not given: the % may be the effect or the level left; method in brief: as §2
HL-60 [5] = test: Decrease in intracellular dCTP pool in human HL60 cells at 40 nM relative to control; format: functional; set-up: scale not given: the % may be the effect or the level left
HL-60 [6] = test: Decrease in intracellular dATP pool in human HL60 cells at 40 nM relative to control; set-up: scale not given: the % may be the effect or the level left
K562 [7] = test: Growth inhibition of 0.1 uM 1,4-dihydro-2-methyl-6-phenyl-4-(phenylethyl)-3,5-pyridine-dicarboxylic acid 3-ethyl-5-[(3-nitrophenyl) methyl] ester pretreated human K562 cells after 48 hrs by MTS assay; format: functional
K562 [8] = test: Growth inhibition of 1 uM 1,4-dihydro-2-methyl-6-phenyl-4-(phenylethyl)-3,5-pyridine-dicarboxylic acid 3-ethyl-5-[(3-nitrophenyl) methyl] ester pretreated human K562 cells after 48 hrs by MTS assay; format: functional
K562 [9] = test: Growth inhibition of 0.1 uM 1,4-dihydro-2-methyl-6-phenyl-4-(phenylethyl)-3,5-pyridine-dicarboxylic acid 3-ethyl-5-[(3-nitrophenyl) methyl] ester pretreated human K562 cells after 72 hrs by MTS assay; format: functional
K562 [10] = test: Growth inhibition of 1 uM 1,4-dihydro-2-methyl-6-phenyl-4-(phenylethyl)-3,5-pyridine-dicarboxylic acid 3-ethyl-5-[(3-nitrophenyl) methyl] ester pretreated human K562 cells after 72 hrs by MTS assay; format: functional

OC[C@H]1O[C@@H](n2cnc3c(NC4CCCC4)nc(Cl)nc32)[C@H](O)[C@@H]1O
GI50 (K562 [1]): > 250 µM
GI50 (Caco-2): > 250 µM
GI50 (HT-29): > 250 µM
GI50 (MCF7): > 250 µM

OC[C@H]1O[C@@H](n2cnc3c(NCc4cccs4)ncnc32)[C@H](O)[C@@H]1O
GI50 (K562 [1]): 3.1 µM
GI50 (Caco-2): 3.3 µM
GI50 (HT-29): 53.4 µM
GI50 (MCF7): 51.5 µM
Ki (Adenosine receptor A3): 0.06 µM

OC[C@H]1O[C@@H](n2cnc3c(NC4CCCCC4)ncnc32)[C@H](O)[C@@H]1O
GI50 (K562 [1]): > 250 µM
GI50 (Caco-2): > 250 µM
GI50 (HT-29): > 250 µM
GI50 (MCF7): > 250 µM

C[C@@]1(O)[C@@H](CO)O[C@@H](n2cnc3c(NC4CCCCCC4)ncnc32)[C@@H]1O
GI50 (K562 [1]): 83 µM
GI50 (Caco-2): > 250 µM
GI50 (HT-29): 106 µM
GI50 (MCF7): 200 µM

C[C@@]1(O)[C@@H](CO)O[C@@H](n2cnc3c(Nc4ccccc4)ncnc32)[C@@H]1O
GI50 (K562 [1]): 98 µM
GI50 (Caco-2): 246 µM
GI50 (HT-29): 137 µM
GI50 (MCF7): 207 µM

C[C@@]1(O)[C@@H](CO)O[C@@H](n2cnc3c(NCc4ccccc4)ncnc32)[C@@H]1O
GI50 (K562 [1]): > 250 µM
GI50 (Caco-2): > 250 µM
GI50 (HT-29): > 250 µM
GI50 (MCF7): > 250 µM

C[C@@]1(O)[C@@H](CO)O[C@@H](n2cnc3c(Nc4cc[nH]n4)ncnc32)[C@@H]1O
GI50 (K562 [1]): > 250 µM
GI50 (Caco-2): > 250 µM
GI50 (HT-29): > 250 µM
GI50 (MCF7): > 250 µM

C[C@@]1(O)[C@@H](CO)O[C@@H](n2cnc3c(NCc4cccs4)ncnc32)[C@@H]1O
GI50 (K562 [1]): > 250 µM
GI50 (Caco-2): > 250 µM
GI50 (HT-29): > 250 µM
GI50 (MCF7): > 250 µM

C[C@@]1(O)[C@@H](CO)O[C@@H](n2cnc3c(N)ncnc32)[C@@H]1O
GI50 (K562 [1]): 9.4 µM
GI50 (Caco-2): 23.2 µM
GI50 (HT-29): 26.1 µM
GI50 (MCF7): 22.4 µM

C[C@@]1(O)[C@@H](CO)O[C@@H](n2cnc3c(NC4CC4)ncnc32)[C@@H]1O
GI50 (K562 [1]): 73 µM
GI50 (Caco-2): > 250 µM
GI50 (HT-29): > 250 µM
GI50 (MCF7): > 250 µM

C[C@@]1(O)[C@@H](CO)O[C@@H](n2cnc3c(NC4CCC4)ncnc32)[C@@H]1O
GI50 (K562 [1]): 246 µM
GI50 (Caco-2): > 250 µM
GI50 (HT-29): > 250 µM
GI50 (MCF7): > 250 µM

C[C@@]1(O)[C@@H](CO)O[C@@H](n2cnc3c(NC4CCCC4)ncnc32)[C@@H]1O
GI50 (K562 [1]): 145 µM
GI50 (Caco-2): > 250 µM
GI50 (HT-29): > 250 µM
GI50 (MCF7): > 250 µM

C[C@@]1(O)[C@@H](CO)O[C@@H](n2cnc3c(NC4CCCC4)nc(Cl)nc32)[C@@H]1O
GI50 (K562 [1]): > 250 µM
GI50 (Caco-2): > 250 µM
GI50 (HT-29): > 250 µM
GI50 (MCF7): > 250 µM

C[C@@]1(O)[C@@H](CO)O[C@@H](n2cnc3c(NCc4ccco4)ncnc32)[C@@H]1O
GI50 (K562 [1]): > 250 µM
GI50 (Caco-2): > 250 µM
GI50 (HT-29): > 250 µM
GI50 (MCF7): > 250 µM

C[C@@]1(O)[C@@H](CO)O[C@@H](n2cnc3c(NC4CCCCC4)ncnc32)[C@@H]1O
GI50 (K562 [1]): 50 µM
GI50 (Caco-2): 223 µM
GI50 (HT-29): > 250 µM
GI50 (MCF7): > 250 µM

C[C@@]1(O)[C@H](O)[C@@H](CO)O[C@H]1n1cnc2c(N)ncnc21
GI50 (K562 [1]): 16 µM
GI50 (Caco-2): > 100 µM
GI50 (HT-29): > 100 µM
GI50 (MCF7): > 100 µM

C[C@@]1(O)[C@@H](CO)O[C@@H](n2cnc3c(N[C@@H]4C[C@@H]5CC[C@@H]4C5)ncnc32)[C@@H]1O (racemic)
GI50 (K562 [1]): 32.5 µM
GI50 (Caco-2): 56 µM
GI50 (HT-29): 65.8 µM
GI50 (MCF7): 56 µM
Activity (HL-60 [2]): 65%
Activity (HL-60 [3]): 28%
Activity (HL-60 [4]): 10%

OC[C@H]1O[C@@H](n2cnc3c(N[C@@H]4C[C@@H]5CC[C@@H]4C5)ncnc32)[C@H](O)[C@@H]1O (racemic)
GI50 (K562 [1]): 116 µM
GI50 (Caco-2): > 250 µM
GI50 (HT-29): > 250 µM
GI50 (MCF7): > 250 µM

Nc1ccn([C@@H]2O[C@H](CO)[C@@H](O)C2(F)F)c(=O)n1 [GEMCITABINE]
GI50 (K562 [1]): 0.32 µM
GI50 (Caco-2): 0.18 µM
GI50 (HT-29): 0.03 µM
GI50 (MCF7): 0.01 µM
Activity (HL-60 [5]): 6.1%
Activity (HL-60 [6]): 13.9%

OC[C@H]1O[C@@H](n2cnc3c(NCc4ccco4)ncnc32)[C@H](O)[C@@H]1O [KINETIN RIBOSIDE]
GI50 (K562 [1]): 3.3 µM
GI50 (Caco-2): 45.6 µM
GI50 (HT-29): 60.2 µM
GI50 (MCF7): 45.6 µM
Ki (Adenosine receptor A3): 0.022 µM

OC[C@H]1O[C@@H](n2cnc3c(NCc4ccccc4)ncnc32)[C@H](O)[C@@H]1O [N6-BENZYLADENOSINE]
GI50 (K562 [1]): 4.6 µM
GI50 (Caco-2): 7.4 µM
GI50 (HT-29): 22.3 µM
GI50 (MCF7): 61 µM
Ki (Adenosine receptor A3): 0.0413 µM
GI50 (K562 [7]): 3.91 µM
GI50 (K562 [8]): 4.17 µM
GI50 (K562 [9]): 2.92 µM
GI50 (K562 [10]): 2.92 µM

OC[C@H]1O[C@@H](n2cnc3c(NC4CCCC4)ncnc32)[C@H](O)[C@@H]1O [N6-CYCLOPENTYLADENOSINE]
GI50 (K562 [1]): > 250 µM
GI50 (Caco-2): > 250 µM
GI50 (HT-29): > 250 µM
GI50 (MCF7): > 250 µM

OC[C@H]1O[C@@H](n2cnc3c(Nc4ccccc4)ncnc32)[C@H](O)[C@@H]1O [N6-PHENYLADENOSINE]
GI50 (K562 [1]): > 250 µM
GI50 (Caco-2): > 250 µM
GI50 (HT-29): > 250 µM
GI50 (MCF7): > 250 µM
